Drawing on ChEMBL document CHEMBL4513216, “Probing the Open Global Health Chemical Diversity Library for Multistage-Active Starting Points for Next-Generation Antimalarials” (ACS Infect Dis, 2020), this text covers cytotoxicity for 95 compounds.

The data set can be described thus: Toxicity liver stage against HepG2, at 10uM. It is filed as cell-based. On the set-up: test concentration 10 uM, cell line HepG2-A16-CD81EGFP. To be noted: human, HepG2-A16-CD81EGFP cells; read-out: INHIBITION
The method in brief:
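Uninfected HepG2-A16-CD81EGFP cells, 3 × 10^3 per well, 1536-well, plated on prespotted compound at 10 μM final, parasite-free screening media added to match infected plates; puromycin 10 μM positive, DMSO 0.5% negative; run in parallel with 48 h PbLuc assay at 37 °C, 5% CO2; viability by CellTiter-Glo luminescence, normalized to controls.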
Consider `CCC1CCCCN1S(=O)(=O)c1c(C)noc1C` (stereo not given), for which the cytotoxicity at 10 µM is -9.35%.

In the case of `O=C(CN1CCCC1COc1ccccc1)NCc1ccccn1` (stereo not given), the cytotoxicity at 10 µM is -0.764%.

For the compound `CCN(C)C[C@@H]1CN(C(=O)c2cc(-c3ccc(F)cc3)n[nH]2)C[C@@H]1CO`, the cytotoxicity at 10 µM is -26.4%.

For `Cc1ccc2nc(CN3CCC(O)(CN4CCCC4)CC3)cc(O)c2c1`, the cytotoxicity at 10 µM was -51.9%.

In the case of `O=S(=O)(c1ccccc1)N1CCC2(CCCN2Cc2cccc(Cl)c2)C1` (stereo not given), the cytotoxicity at 10 µM is -130%.

As for `CS(=O)(=O)CC1(CNc2c(C#N)cnc3ccc(Cl)cc23)CC1`, the cytotoxicity at 10 µM came out at 8.62%.

`Cc1ccc(CN2CC3(CCN(C(=O)c4cscn4)C3)C2)o1`: the cytotoxicity at 10 µM was 5.28%.

In the case of `Cc1ccnc(CC(C)N(C)Cc2ccc3c(c2)CCO3)c1` (stereo not given), the cytotoxicity at 10 µM was 1.63%.

Turning to `CN(C)S(=O)(=O)N1CCCCC1CCc1ccc(O)cc1` (stereo not given), the cytotoxicity at 10 µM was 4.32%.

In the case of `COc1nccnc1N1CCCC2(C1)C(=O)N(C)c1ccccc12` (stereo not given), the cytotoxicity at 10 µM was -6.47%.

For `O=C(c1cscn1)N1CC[C@@H]2[C@@H]1CCN2CC1CCOCC1`, the cytotoxicity at 10 µM worked out at 5.3%.

For the compound `Cc1cnccc1CN(C)C1CCN(c2ncnc3[nH]cnc23)CC1`, the cytotoxicity at 10 µM was -42.9%.

As to `CCc1nc(CN2CCCN(C(=O)c3ccccc3)CC2)cs1`, the cytotoxicity at 10 µM amounted to 7.41%.

`CNc1cccc(CC2COCCN(C(=O)c3cnn(C)c3)C2)n1` (stereo not given): the cytotoxicity at 10 µM stood at 2.64%.

Regarding `COc1ccc(N2CCN(C(=O)NC(C)c3nncn3C)CC2)cc1` (stereo not given), the cytotoxicity at 10 µM was -7.12%.

As for `CCN1CCC(CC(=O)N2CCN(c3ccccc3OC)CC2C)CC1` (stereo not given), the cytotoxicity at 10 µM is -4.9%.

Take `CCCC(=O)N1CCc2c(CNS(C)(=O)=O)cncc2C1`: the cytotoxicity at 10 µM was found to be 4.36%.

As to `CC(C)n1c2ccccc2c2c1cc(C(=O)N(C)C)n2C`, the cytotoxicity at 10 µM is -85.4%.

As for `CCCC(C)CS(=O)(=O)NCc1cccnc1N(C)C` (stereo not given), the cytotoxicity at 10 µM was found to be 2.96%.

Consider `Cc1ccc(C(=O)NCC2COCCO2)c(=O)[nH]1` (stereo not given), for which the cytotoxicity at 10 µM stood at 10.9%.

As for `CCS(=O)(=O)N1CCC(C(=O)NC(Cc2ccsc2)c2nccs2)CC1` (stereo not given), the cytotoxicity at 10 µM was -2.72%.

As to `Cc1cc(Cl)ccc1C(=O)N1C[C@H](C2CC2)[C@@H](N)C1`, the cytotoxicity at 10 µM is -46.6%.

As for `O=C(NCCC1CCCCO1)c1cc(COc2cncc(Cl)c2)on1` (stereo not given), the cytotoxicity at 10 µM is -1.73%.

As for `O=C(CN1CCOC(Cn2cccn2)C1)Nc1ccncc1` (stereo not given), the cytotoxicity at 10 µM was found to be 0.748%.

As for `COc1ncc(C2CC(=O)NCc3nc4ccccn4c32)cn1` (stereo not given), the cytotoxicity at 10 µM was -9.75%.

Turning to `CN(Cc1cccc(OC(F)(F)F)c1)C(=O)c1ccncc1F`, the cytotoxicity at 10 µM was determined as 3.76%.

Regarding `CN(C)C(=O)C1CCN(Cn2ccc(-c3ccc(F)cc3)n2)CC1`, the cytotoxicity at 10 µM was determined as 6.19%.

As to `O=c1[nH]c(CN2CCN(CC(F)(F)F)CC2)nc2ccccc12`, the cytotoxicity at 10 µM is 10.2%.

Turning to `FC(F)(F)c1cc(N2CCc3ncnc(NC4CC4)c3CC2)ncn1`, the cytotoxicity at 10 µM was 1.79%.

As to `CN1CCCN(c2ccc(F)cc2CNC(=O)c2ccsc2)CC1`, the cytotoxicity at 10 µM is -12.3%.

As for `Cc1nn(C)c(C)c1C1CCCN1Cc1cccc(C(N)=O)c1` (stereo not given), the cytotoxicity at 10 µM is -10.2%.

Turning to `CC(C)COC(C)C(=O)NCc1ccccc1` (stereo not given), the cytotoxicity at 10 µM is 4.79%.

With `O=C(CCc1ccc(OC(F)(F)F)cc1)N1CCCS1(=O)=O`, the cytotoxicity at 10 µM was 3.42%.

Take `COC1COC2(CCN(Cc3ccc4ccccc4n3)CC2)C1` (stereo not given): the cytotoxicity at 10 µM worked out at 5.05%.

`COC(=O)c1cc(C(=O)N2CCOCC2(C)C)n(-c2ccccc2)n1`: the cytotoxicity at 10 µM was -10.2%.

As for `Cn1cc(CN2CCC(F)(F)C3(CCN(c4ncc(F)cn4)C3)C2)cn1` (stereo not given), the cytotoxicity at 10 µM is 1.2%.

Consider `CN(C)CCN1C(=O)C[C@@H]2[C@@H]1CCN2S(=O)(=O)c1ccccc1`, for which the cytotoxicity at 10 µM was -7.52%.

For `O=c1cc(CN2CCCCC2c2cccc(F)c2)[nH]c2ncnn12` (stereo not given), the cytotoxicity at 10 µM is -3.46%.

With `Cc1cnn(CC(C)Nc2cnc3ccccc3n2)c1` (stereo not given), the cytotoxicity at 10 µM was determined as 14.5%.

Turning to `O=C1NC(c2ccccc2)=N[C@@]12CC[C@@H]1CN(S(=O)(=O)C3CC3)C[C@@H]12`, the cytotoxicity at 10 µM was determined as 9.91%.

For the compound `CC(C)c1ncc(C(=O)N(C)c2ccc(Br)cn2)s1`, the cytotoxicity at 10 µM was found to be 9.12%.

With `O=C(NCCN1CCOCC1)c1ccc(OCc2ccccc2)nc1`, the cytotoxicity at 10 µM was -5.97%.

Regarding `CC(=O)N1CCC(N2C[C@@H](F)[C@@H](OCc3nc4ncccc4[nH]3)C2)CC1`, the cytotoxicity at 10 µM was determined as 6.1%.

For the compound `O=C(c1ccc2c(c1)OCO2)N1C[C@@H](CN2CCCCC2)[C@@H](CO)C1`, the cytotoxicity at 10 µM is -4.06%.

In the case of `O=C(C1CCOCC1)N1CCc2ncc(CN3CCCC3)n2CC1`, the cytotoxicity at 10 µM was -76.1%.

On to `Cc1cnn(Cc2cc(F)ccc2F)c1NC(=O)C1CCOCC1`, for which the cytotoxicity at 10 µM is -0.303%.

As for `CN(Cc1ccco1)[C@@H]1CN(Cc2ccc(F)cc2)C[C@@H]2CCCO[C@@H]21`, the cytotoxicity at 10 µM was found to be 2.91%.

In the case of `Cc1cc(C(N)=O)nc(C2(C)CCCN2Cc2cnn(C)c2)n1` (stereo not given), the cytotoxicity at 10 µM is -23.6%.

Take `c1ccc(NCc2cn3c(n2)CN(Cc2cccnc2)CC3)nc1`: the cytotoxicity at 10 µM is 1.52%.

For the compound `CS(=O)(=O)NCc1cc2n(n1)CCCN(Cc1cc3ccccc3o1)C2`, the cytotoxicity at 10 µM was 0.403%.

As for `Fc1ccccc1Cn1c(C2CCNCC2)cc2cccnc21`, the cytotoxicity at 10 µM came out at 1.25%.

With `Cc1noc(C(C)SCc2ccccn2)n1` (stereo not given), the cytotoxicity at 10 µM is -6.67%.

Consider `Cc1ccc(CN2CCc3c(COCC4CC4)nn(C)c3C2)s1`, for which the cytotoxicity at 10 µM was determined as 6.35%.

For the compound `O=C(C(CNCc1ccccc1O)c1ccccc1)N1CCOCC1` (stereo not given), the cytotoxicity at 10 µM was -0.138%.

For the compound `COCc1nc(C2CC2)nn1-c1cccc(F)c1`, the cytotoxicity at 10 µM turned out to be 2.64%.

On to `COc1ccc2c(c1)C(C(=O)NCCCN1CCN(C)CC1)CC(=O)N2` (stereo not given), for which the cytotoxicity at 10 µM was 11.2%.

For the compound `Cc1nn(C)c2c(NCc3ccc(F)cc3)nc(C3CC3)nc12`, the cytotoxicity at 10 µM is 0.107%.

Turning to `O[C@H]1CCN(CC2CC2)[C@H]1Cc1ccncc1`, the cytotoxicity at 10 µM amounted to 0.165%.

Regarding `CCN(CC)c1ccc(C(=O)N2CCCC(n3cncn3)C2)cn1` (stereo not given), the cytotoxicity at 10 µM is -4.78%.

For the compound `NC(=O)c1ccc(N2CCN(CCCc3cn[nH]c3)CC2)cc1`, the cytotoxicity at 10 µM is -153%.

In the case of `NC(=O)N1C[C@@H]2CN(C(=O)c3ccco3)C[C@@H]2C1`, the cytotoxicity at 10 µM was -2.54%.

In the case of `Cc1noc([C@@H]2C[C@H]3OCC[C@H]3N(Cc3cc(C)c(C)o3)C2)n1`, the cytotoxicity at 10 µM is -72.2%.

Regarding `c1ccc(Oc2ncccc2CNCc2ccccn2)cc1`, the cytotoxicity at 10 µM is -8.04%.

Regarding `Cc1cccc(CN2C(=O)C[C@H]3[C@@H]2CCN3CC2CC2)n1`, the cytotoxicity at 10 µM came out at 6.59%.

On to `COc1c(CNCCc2c[nH]c3cc(F)ccc23)c(C)nn1C`, for which the cytotoxicity at 10 µM is -7.53%.

With `COc1cc(NC(=O)c2ccc(C)c(F)c2)c(C(=O)N(C)C)cc1OC`, the cytotoxicity at 10 µM came out at 2.82%.

Consider `CC(C)=CCN1C(=O)[C@@H]2CC[C@H]1CN(C(=O)CCc1nnc(Cl)[nH]1)C2`, for which the cytotoxicity at 10 µM worked out at 2.96%.

As to `Cc1ccc(C)c(OC(C)C(=O)NCc2cccnc2)c1` (stereo not given), the cytotoxicity at 10 µM is 2.13%.

`CN(Cc1cccnc1)C[C@H]1OC[C@@H]2CCN(C(=O)C3CC3)C[C@@H]21`: the cytotoxicity at 10 µM is -117%.

In the case of `O=C1COC2(CCN(S(=O)(=O)C3CC3)CC2)CN1c1cccnc1`, the cytotoxicity at 10 µM is -1.69%.

Turning to `Fc1ccc(OC2CCN(CCn3cncn3)CC2)cc1`, the cytotoxicity at 10 µM is -5.92%.

On to `COCCN1C(=O)CO[C@H]2CN(Cc3c[nH]nc3-c3ccccc3)C[C@@H]21`, for which the cytotoxicity at 10 µM was -4.04%.

Regarding `CC(C)(C)n1ncc(C(=O)NCCCC(N)=O)c1C(F)(F)F`, the cytotoxicity at 10 µM was found to be 8.85%.

Regarding `Cc1nn(C)cc1C(=O)N1CCCC(n2nnc3cc(F)ccc32)C1` (stereo not given), the cytotoxicity at 10 µM is -11%.

With `Cc1noc(C)c1CN(C)c1nccc(C(F)(F)F)n1`, the cytotoxicity at 10 µM was -4.73%.

In the case of `CN(C)Cc1nnc(C2CCN(c3ncccc3Cl)CC2)n1C1CC1`, the cytotoxicity at 10 µM is -2.57%.

Turning to `Cc1cnc(Nc2cccc(C3CCCN3Cc3cn(C)nc3C)n2)s1` (stereo not given), the cytotoxicity at 10 µM came out at 13.2%.

Turning to `c1ccc(OCCN2CCCCC2Cn2cncn2)cc1` (stereo not given), the cytotoxicity at 10 µM is -15.7%.

In the case of `COc1c(Br)cccc1CCNC(=O)c1csnn1`, the cytotoxicity at 10 µM is -2.5%.

Consider `CN(C(=O)c1cccc(C(=O)NCC(F)(F)F)c1)c1ccccc1`, for which the cytotoxicity at 10 µM is -14.8%.

As for `CCN(C)S(=O)(=O)NCC1CCCN(Cc2ccccc2F)C1` (stereo not given), the cytotoxicity at 10 µM is -1.22%.

As to `CCC(C)[C@H](NC(=O)c1ccc(F)cc1-n1cnnn1)C(=O)OC` (stereo not given in full), the cytotoxicity at 10 µM was determined as 5.55%.

As to `CN1CCC(C)(CNC(=O)c2ccc(SCc3cccnc3)cc2)CC1`, the cytotoxicity at 10 µM stood at 12.4%.

Consider `Cc1cnn(CCNCc2nnc(-c3ccc(F)cc3)o2)c1`, for which the cytotoxicity at 10 µM is -43.9%.

`CC(C)CCCC(C)NC(=O)c1ccc(OCC(N)=O)cc1` (stereo not given): the cytotoxicity at 10 µM turned out to be 10.2%.

For the compound `COCc1cccc(C(=O)N2CCN(C3=NCC(C)(C)S3)CC2)c1`, the cytotoxicity at 10 µM worked out at 4.65%.

Take `CCC1CN(CC(=O)NC2(C#N)CCCC2)CCN1CCOC` (stereo not given): the cytotoxicity at 10 µM was 4.56%.

For the compound `O=C1OCCN1Cc1nc(C2(c3ccc(F)cc3)CCOC2)no1` (stereo not given), the cytotoxicity at 10 µM is -5.22%.

As for `Cc1nnc(CN2CCCC2c2c(C)nn(C)c2Cl)o1` (stereo not given), the cytotoxicity at 10 µM was 0.174%.

On to `Cc1cc(CN2CCN(C(=O)C3CCC3)[C@@H]3CS(=O)(=O)C[C@@H]32)ccc1F`, for which the cytotoxicity at 10 µM was found to be 0.66%.

With `COc1cccc(CN2CCCCC2c2n[nH]cc2-c2cc(C)no2)c1` (stereo not given), the cytotoxicity at 10 µM was determined as 17.1%.

Take `CN1CC2(CCCN(Cc3nnc(-c4ccco4)o3)CC2)OC1=O` (stereo not given): the cytotoxicity at 10 µM was -6.12%.

`Cc1nccn1CC1CCCN1S(=O)(=O)Cc1ccccc1` (stereo not given): the cytotoxicity at 10 µM was -18%.

As for `c1ccc(C(c2ccccc2)N2CCN(CCn3cncn3)CC2)cc1`, the cytotoxicity at 10 µM is -7.72%.

Turning to `COCCNC(=O)c1cc(OC)ccc1Br`, the cytotoxicity at 10 µM was -4.2%.
